{
  "source": "ChEMBL document CHEMBL1145430",
  "about": "“Synthesis and simple 18F-labeling of 3-fluoro-5-(2-(2-(fluoromethyl)thiazol-4-yl)ethynyl)benzonitrile as a high affinity radioligand for imaging monkey brain metabotropic glutamate subtype-5 receptors with positron emission tomography” (J Med Chem, 2007)",
  "key": {"[1]": {"target": "Metabotropic glutamate receptor 5 (Rattus norvegicus, UniProt P31424)", "sequence (P31424 whole entry)": "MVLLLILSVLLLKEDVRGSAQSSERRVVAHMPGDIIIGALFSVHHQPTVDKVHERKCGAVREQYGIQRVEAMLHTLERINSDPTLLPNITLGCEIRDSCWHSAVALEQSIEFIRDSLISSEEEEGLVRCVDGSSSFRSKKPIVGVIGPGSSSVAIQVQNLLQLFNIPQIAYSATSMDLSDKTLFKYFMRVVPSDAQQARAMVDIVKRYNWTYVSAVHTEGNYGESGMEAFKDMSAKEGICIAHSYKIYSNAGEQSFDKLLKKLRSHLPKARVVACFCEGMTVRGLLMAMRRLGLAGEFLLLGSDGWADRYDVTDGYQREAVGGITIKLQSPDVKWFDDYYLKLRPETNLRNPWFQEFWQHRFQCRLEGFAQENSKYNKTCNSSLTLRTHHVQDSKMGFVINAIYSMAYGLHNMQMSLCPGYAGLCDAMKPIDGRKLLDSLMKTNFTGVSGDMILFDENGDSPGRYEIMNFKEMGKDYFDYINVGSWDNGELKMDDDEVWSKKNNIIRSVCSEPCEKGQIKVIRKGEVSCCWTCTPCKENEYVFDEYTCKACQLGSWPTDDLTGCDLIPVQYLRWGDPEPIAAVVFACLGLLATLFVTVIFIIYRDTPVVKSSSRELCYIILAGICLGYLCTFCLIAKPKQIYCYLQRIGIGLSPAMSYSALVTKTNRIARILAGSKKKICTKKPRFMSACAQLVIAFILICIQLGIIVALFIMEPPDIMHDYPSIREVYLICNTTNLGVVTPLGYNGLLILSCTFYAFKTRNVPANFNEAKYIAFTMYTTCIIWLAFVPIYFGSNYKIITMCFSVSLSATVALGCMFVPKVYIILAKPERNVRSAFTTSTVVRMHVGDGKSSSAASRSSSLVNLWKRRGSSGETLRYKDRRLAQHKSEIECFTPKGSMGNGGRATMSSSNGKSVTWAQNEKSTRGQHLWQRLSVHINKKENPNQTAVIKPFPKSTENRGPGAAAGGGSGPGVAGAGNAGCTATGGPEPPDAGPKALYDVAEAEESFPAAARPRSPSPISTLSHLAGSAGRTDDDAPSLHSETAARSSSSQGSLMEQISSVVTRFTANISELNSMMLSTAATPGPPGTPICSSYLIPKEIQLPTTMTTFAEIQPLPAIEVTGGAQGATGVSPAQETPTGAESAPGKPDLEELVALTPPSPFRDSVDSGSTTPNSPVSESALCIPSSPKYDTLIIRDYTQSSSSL", "assay": "Displacement of […] from mGluR5 in rat brain membrane", "format": "cell membranes", "outline": "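Competition binding against [³H]MPEPy in rat whole-brain membranes (minus cerebellum and brainstem), homogenized in 50 mM Tris-HCl/saline pH 7.5, pelleted at 39 800 g. Membranes 5 mg/800 µL final. Competitor from 10 mM ethanol stock, final 0.01 nM to 1 mM. Incubated 1 h at 22 °C, filtered on PEI-soaked GF/B, washed with cold saline, scintillation counted. Three determinations.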"}, "Striatum [2]": {"test_system": "Striatum", "assay": "Drug uptake in rhesus monkey striatum at 4 mCi, iv after 60 to 120 mins", "format": "ADME, organism-based, Macaca mulatta", "conditions": "in vivo", "outline": "(§1)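 Rhesus monkey (~10 kg) anesthetized with ketamine (10 mg/kg, i.m.) and propofol (5 mg/kg, i.v.), then isoflurane 1.0-4.0% in oxygen; body temperature 37-37.5 °C. Radioligand given i.v. and imaged on HRRT PET with attenuation and scatter correction. For blockade, MPEP/MTEP (5 mg/kg, i.v., in saline with 10% ethanol) given 15 min before tracer in the same monkey. Striatal ROI expressed as %SUV (normalized to injected activity and body weight) over 60-120 min.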"}, "[3]": {"assay": "Stability in rhesus monkey brain at 100 uCi in 37 degC after 90 mins", "format": "ADME, tissue-based, Macaca mulatta", "outline": "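Monkey brain tissue (3.34 g, stored at -70 °C for 1 year) was homogenized on ice with about 100 μCi radioligand, incubated at 37 °C and sampled at 5-90 min. Samples were taken into acetonitrile spiked with carrier plus 0.5 M KF, counted and centrifuged at 10 000 g for 1 min. Supernatants went to HPLC, and pellets were counted to give recovery.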"}, "Blood": {"test_system": "Blood", "assay": "Biodistribution in rhesus monkey blood at 4 mCi, iv after180 mins", "format": "ADME, organism-based, Macaca mulatta", "conditions": "in vivo, 3 h", "outline": "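Anesthetized rhesus monkey given [18F] radioligand i.v. Heparinized blood drawn at 1 min intervals to 5 min, then at 10, 25, 40, 60, 90, 120 and 180 min, and kept on ice. Centrifuged 1800 g for 1.5 min. Plasma and cells γ-counted to give the partition of radioactivity into the cellular fraction.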"}, "[4]": {"assay": "Stability in aqueous solution after 159 mins", "format": "physicochemical", "conditions": "buffer, 2.65 h", "outline": "(§2)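 The radioligand was dissolved in water, sampled at 34, 48 and 159 min, and analyzed at once by reverse-phase radio-HPLC (Novapak C-18, MeOH–H2O–Et3N 70:30:0.1, 2.0 mL/min). A second solution in 0.9% saline containing 0.15 mM phosphoric acid was sampled at 54 and 71 min and analyzed the same way.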"}, "Plasma": {"test_system": "Plasma", "assay": "Stability in rhesus monkey plasma at 5 uCi after 168 mins", "format": "ADME, cell-free, Macaca mulatta", "conditions": "2.8 h", "outline": "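Plasma was obtained by spinning whole monkey blood at 1800 g for 5 min. Plasma (1.0 mL) was incubated with 5 μCi radioligand at room temperature for 168 min, and a sample was analyzed by reverse-phase radio-HPLC.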"}, "Hippocampus [5]": {"test_system": "Hippocampus", "assay": "Drug uptake in rhesus monkey hippocampus at 4 mCi, iv after 60 to 120 mins", "format": "ADME, organism-based, Macaca mulatta", "conditions": "in vivo", "outline": "(§3)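 Anesthetized rhesus monkey (~10 kg; ketamine, propofol, isoflurane) given [18F] radioligand 4.0 mCi i.v. Imaged on HRRT with attenuation and scatter correction. Regional time–activity curves from MRI-coregistered regions of interest, expressed as %SUV (normalized for injected activity and body weight). Hippocampal uptake averaged over 60–120 min.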"}, "Hippocampus [6]": {"test_system": "Hippocampus", "assay": "Drug uptake in rhesus monkey hippocampus at 4 mCi, iv in presence of 6-methyl-2-(phenylethynyl)-pyridine after 60 to 120 mins", "format": "ADME, organism-based, Macaca mulatta", "conditions": "in vivo", "outline": "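Same rhesus monkey on a separate day, given blocker 5 mg/kg i.v. in saline with 10% ethanol 15 min before [18F] radioligand (3.8 mCi i.v.). HRRT PET. Regional uptake expressed as %SUV from MRI-coregistered regions of interest, averaged over 60–120 min.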"}, "[7]": {"assay": "Stability in phosphate buffered saline at pH 7.4 after 71 mins", "format": "physicochemical", "conditions": "buffer, pH 7.4, 71 min", "outline": "as §2"}, "[8]": {"assay": "Stability in human whole blood at 2 uCi", "format": "ADME, tissue-based", "conditions": "read-out: Stability", "outline": "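Radioligand (2 μCi) was added to human whole blood (2.0 mL) at 23 °C and sampled at 10-90 min. Each sample was mixed with acetonitrile spiked with carrier and with KF (0.5 M), counted and centrifuged at 10 000 g for 1 min. The supernatant was analyzed by radio-HPLC.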"}, "Brain": {"test_system": "Brain", "assay": "Drug uptake in rhesus monkey brain at 4 mCi, iv", "format": "ADME, organism-based, Macaca mulatta", "conditions": "in vivo", "outline": "as §3"}, "Striatum [9]": {"test_system": "Striatum", "assay": "Drug uptake in rhesus monkey striatum at 4 mCi, iv in presence of 6-methyl-2-(phenylethynyl)-pyridine after 60 to 120 mins", "format": "ADME, organism-based, Macaca mulatta", "conditions": "in vivo", "outline": "as §1"}, "[10]": {"assay": "Stability in human brain at 50 uCi in 37 degC after 3 hrs", "format": "ADME, tissue-based", "outline": "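Human brain tissue (1.76 g) was homogenized in ice-cold saline (3 mL), then mixed with about 50 μCi radioligand in ethanol–water 1:1. The mixture was incubated at 37 °C and sampled at 5-180 min. Samples were taken into carrier-spiked acetonitrile plus 0.5 M KF, counted and centrifuged at 10 000 g. Supernatants went to HPLC, and pellets were counted to give recovery.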"}},
  "note": "pIC50: −log10 of the molar value.",
  "data": [
    {"smiles": "N#Cc1cncc(C#Cc2csc(CF)n2)c1", "values": [
      {"measurement": "pIC50", "setting": "[1]", "result": 9.64}
    ]},
    {"smiles": "N#Cc1cc(F)cc(C#Cc2csc(C[18F])n2)c1", "values": [
      {"measurement": "Drug uptake", "setting": "Striatum [2]", "result": 500, "unit": "%"},
      {"measurement": "remaining at 1.5 h, 100 uCi", "setting": "[3]", "result": 98.2, "unit": "%"},
      {"measurement": "Drug uptake", "setting": "Blood", "result": 33.9, "unit": "%"},
      {"measurement": "Stability", "setting": "[4]", "result": "Stable"},
      {"measurement": "Stability", "setting": "Plasma", "result": "Stable"},
      {"measurement": "Drug uptake", "setting": "Hippocampus [5]", "result": 500, "unit": "%"},
      {"measurement": "Drug uptake", "setting": "Hippocampus [6]", "result": 200, "unit": "%"},
      {"measurement": "Stability", "setting": "[7]", "result": "Stable"},
      {"measurement": "remaining at 2 uCi", "setting": "[8]", "result": "> 98", "unit": "%"},
      {"measurement": "Drug uptake", "setting": "Brain", "result": 450, "unit": "%"},
      {"measurement": "Drug uptake", "setting": "Striatum [9]", "result": 200, "unit": "%"},
      {"measurement": "remaining at 3 h, 50 uCi", "setting": "[10]", "result": 98.6, "unit": "%"}
    ]},
    {"smiles": "N#Cc1cccc(C#Cc2csc(CF)n2)c1", "values": [
      {"measurement": "pIC50", "setting": "[1]", "result": 10.22}
    ]}
  ]
}
